Reference: PubChem BioAssay AID624074 (Broad Institute, 2012)
Activity calls are given as the source filed them.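 How the source made its calls: active means fitted curve reaches a 35% growth drop -35 below twice the top tested dose; inactive means activity in the wrong direction, or the rest.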

Assays:
[1] = system: P. aeruginosa PAK ΔmexAB-oprM growth with EDDHA, OD600, 28 h; assay: iron-limited growth inhibition, mexAB-oprM mutant – whole organism, PAK mexAB-OprM mutant, OD600, EDDHA, dry powder, set 4, dose response (AID 624074)
Procedure, shortened: (§1)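 Test system – Pseudomonas aeruginosa PAK with efflux-deficient ΔmexAB-oprM deletion, whole cells · Reagent – 2 µM EDDHA chelator · Dosing – dose series of compound, final 15 nM to 100 µM · Timing – 28 h at 30 °C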

[2] = as above; settings: P. aeruginosa PAK ΔmexAB-oprM growth with EDDHA, OD600, 28 h; at 100 µM (top of the series)
Procedure, shortened: as §1

For `N#CC(c1ccc(Cl)cc1)c1cccc(C(F)(F)F)n1` (stereo unspecified), the AC35 [1] was 29 µM.
In the case of `N#CC(c1ccc(Cl)cc1)c1ncccc1Cl` (stereo unspecified), the AC35 [1] is reported as 56.2 µM.
Work on `N#CC(c1cccc(C(F)(F)F)n1)c1ccc(Cl)cc1F` (stereo unspecified) yielded an AC35 [1] of 37.8 µM.
For `CCCCC(C#N)c1ccc(F)cn1` (stereo unspecified), the activity change, negative = growth inhibition [2] was -15.7% (inactive).
In the case of `COCCC(C#N)c1ccc(F)cc1` (stereo unspecified), the activity change, negative = growth inhibition [2] is reported as -11.9% (inactive).
With `COCCNC(C#N)c1ccc(Cl)cc1` (stereo unspecified) the activity change, negative = growth inhibition [2] was -1.19% (inactive).
`N#CC(c1ccc(Cl)cc1)c1ccc(Cl)cn1` (stereo unspecified) gave an AC35 [1] of 72 µM.
For `CCCCC(c1ccc(Cl)cc1)c1nn[nH]n1` (stereo unspecified), the activity change, negative = growth inhibition [2] was -10.1% (inactive).
`N#CC(c1cccc(Cl)n1)c1ccc(Cl)cc1F` (stereo unspecified) gave an AC35 [1] of 47.5 µM.
In the case of `N#CC(c1ccc(F)cc1)c1cccc(C(F)(F)F)n1` (stereo unspecified), the AC35 [1] is reported as 25.6 µM.
With `N#CC(c1ccc(Cl)cc1)c1cccc(Cl)n1` (stereo unspecified) the AC35 [1] was 60.3 µM.
